Assay results reported in ChEMBL document CHEMBL1909525, “Synthesis and anticonvulsant activity of novel 2,6-diketopiperazine derivatives. Part 1: perhydropyrrole[1,2-a]pyrazines” (Eur J Med Chem, 2011).
Active and inactive are the calls of the source. The rule behind the calls is not given here.

Assays:
Rattus norvegicus [1] = experiment: Anticonvulsant activity in albino Sprague-Dawley rat assessed as protection against pilocarpine-induced status epilepticus at 600 mg/kg, ip measured after time from first stage 3 seizures; assay type: functional, organism-based; parameters: dose 600 mg/kg
Summary of the method: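 Male albino Sprague-Dawley rats (150–180 g) given compound i.p., then a pilocarpine challenge dose immediately (0 min) or 30 min after treatment. Outcome scored as protection or no protection from epileptic seizures, reported as number protected/number tested.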

Mus musculus [2] = experiment: Anticonvulsant activity in albino Carworth Farms No.1 mouse assessed as protection against subcutaneous metrazol-induced seizure at 30 mg/kg, ip after 4 hrs; assay type: functional, organism-based; parameters: dose 30 mg/kg
Summary of the method: (§1)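 Mouse scMET test. Compound given i.p. (30, 100 or 300 mg/kg) in 0.5% methylcellulose. Pentylenetetrazole 85 mg/kg (CD97) given s.c. at 0.5 or 4 h, then mice observed for 30 min. Protection is absence of clonic spasms; scored as protected/tested.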

Mus musculus [3] = experiment: Anticonvulsant activity in albino Carworth Farms No.1 mouse assessed as protection against subcutaneous metrazol-induced seizure at 300 mg/kg, ip after 0.5 hrs; assay type: functional, organism-based; parameters: dose 300 mg/kg; summary of the method: as §1
Mus musculus [4] = experiment: Neurotoxicity in albino Carworth Farms No.1 mouse assessed as motor impairment at 30 mg/kg, ip after 0.5 hrs by rotarod test; assay type: toxicity, organism-based; parameters: dose 30 mg/kg, route intraperitoneal; conditions: in vivo
Summary of the method: (§2)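 Rotorod neurotoxicity in mice at 6 r.p.m. Compound given i.p. (30, 100, 300 mg/kg) in 0.5% methylcellulose; tested at 30 min and 4 h. Impairment is inability to keep equilibrium on the rod for a given time; scored as impaired/tested.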

Rattus norvegicus [5] = experiment: Toxicity in albino Sprague-Dawley rat pilocarpine-induced status epilepticus model assessed as change in body weight in protected rat at 600 mg/kg, ip measured after 24 hrs of time from first stage 3 seizures; assay type: organism-based; parameters: dose 600 mg/kg, route intraperitoneal; conditions: in vivo
Summary of the method: (§3)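 Pilocarpine-induced status prevention in male albino Sprague-Dawley rats (150–180 g). Compound given i.p. and followed by a pilocarpine challenge. Animals were sorted as protected or non-protected, and average body weight change (g) ± S.E.M. was recorded for each group.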

Mus musculus [6] = experiment: Anticonvulsant activity in albino Carworth Farms No.1 mouse assessed as protection against maximal electroshock-induced seizure at 100 mg/kg, ip after 4 hrs; assay type: functional, organism-based; parameters: dose 100 mg/kg
Summary of the method: (§4)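 Mouse MES test with compound given i.p. (30, 100 or 300 mg/kg) in 0.5% methylcellulose; tested at 0.5 and 4 h. Corneal stimulus of 50 mA at 60 Hz for 0.2 s, electrodes primed with 0.5% butacaine in 0.9% NaCl. Protection is abolition of hindlimb tonic extension; scored as protected/tested.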

Rattus norvegicus [7] = experiment: Toxicity in albino Sprague-Dawley rat pilocarpine-induced status epilepticus model assessed as change in body weight in non-protected rat at 600 mg/kg, ip measured after 24 hrs of time from first stage 3 seizures; assay type: organism-based; parameters: dose 600 mg/kg, route intraperitoneal; conditions: in vivo; summary of the method: as §3
Mus musculus [8] = experiment: Anticonvulsant activity in albino Carworth Farms No.1 mouse assessed as protection against maximal electroshock-induced seizure at 300 mg/kg, ip after 0.5 hrs; assay type: functional, organism-based; parameters: dose 300 mg/kg; summary of the method: as §4
Mus musculus [9] = experiment: Anticonvulsant activity in ip dosed albino Carworth Farms No.1 mouse assessed as protection against maximal electroshock-induced seizure after 0.25 hrs; assay type: functional; conditions: albino Carworth Farms No.1, ip
Summary of the method: (§5)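 Mouse quantification at the time of peak effect, compound given i.p. in 0.5% methylcellulose. Groups of at least eight mice received varied doses until at least two points fell between 100 and 0% response. ED50 (MES, scMET) and TD50 (rotorod) with 95% CI by probit analysis (Finney). PI = TD50/ED50 MES.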

Mus musculus [10] = experiment: Anticonvulsant activity in albino Carworth Farms No.1 mouse assessed as protection against maximal electroshock-induced seizure at 30 mg/kg, ip after 0.5 hrs; assay type: functional, organism-based; parameters: dose 30 mg/kg; summary of the method: as §4
Mus musculus [11] = experiment: Anticonvulsant activity in ip dosed albino Carworth Farms No.1 mouse assessed as time needs to show peak effect for protection against maximal electroshock-induced seizure; assay type: functional
Mus musculus [12] = species: Mus musculus; experiment: Protective index, ratio of TD50 for albino Carworth Farms No.1 mouse to ED50 for albino Carworth Farms No.1 mouse by maximal electroshock-induced seizure test; assay type: functional
Summary of the method: (§6)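 Mouse quantification at the time of peak effect, compound given i.p. in 0.5% methylcellulose. Groups of at least eight mice received varied doses until at least two points fell between 100 and 0% response. PI = TD50/ED50 MES.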

Mus musculus [13] = experiment: Anticonvulsant activity in ip dosed albino Carworth Farms No.1 mouse assessed as protection against subcutaneous metrazol-induced seizure after 0.25 hrs; assay type: functional; conditions: albino Carworth Farms No.1, 0.25 h; summary of the method: as §5
Mus musculus [14] = experiment: Anticonvulsant activity in albino Carworth Farms No.1 mouse assessed as protection against subcutaneous metrazol-induced seizure at 30 mg/kg, ip after 0.5 hrs; assay type: functional, organism-based; parameters: dose 30 mg/kg; summary of the method: as §1
Mus musculus [15] = experiment: Anticonvulsant activity in albino Carworth Farms No.1 mouse assessed as protection against maximal electroshock-induced seizure at 300 mg/kg, ip after 4 hrs; assay type: functional, organism-based; parameters: dose 300 mg/kg; summary of the method: as §4
Mus musculus [16] = experiment: Anticonvulsant activity in albino Carworth Farms No.1 mouse assessed as protection against subcutaneous metrazol-induced seizure at 100 mg/kg, ip after 0.5 hrs; assay type: functional, organism-based; parameters: dose 100 mg/kg; summary of the method: as §1
[17] = Neurotoxicity in ip dosed albino Carworth Farms No.1 mouse assessed as motor impairment after 0.25 hrs by rotarod test; assay type: toxicity, organism-based; conditions: Carworth Farms No.1 (albino), in vivo; summary of the method: as §6
Mus musculus [18] = experiment: Neurotoxicity in albino Carworth Farms No.1 mouse assessed as motor impairment at 300 mg/kg, ip after 0.5 hrs by rotarod test; assay type: toxicity, organism-based; parameters: dose 300 mg/kg, route intraperitoneal; conditions: in vivo; summary of the method: as §2
Mus musculus [19] = experiment: Neurotoxicity in albino Carworth Farms No.1 mouse assessed as motor impairment at 100 mg/kg, ip after 0.5 hrs by rotarod test; assay type: toxicity, organism-based; parameters: dose 100 mg/kg, route intraperitoneal; conditions: in vivo; summary of the method: as §2
Mus musculus [20] = experiment: Anticonvulsant activity in albino Carworth Farms No.1 mouse assessed as protection against subcutaneous metrazol-induced seizure at 100 mg/kg, ip after 4 hrs; assay type: functional, organism-based; parameters: dose 100 mg/kg; summary of the method: as §1
Mus musculus [21] = experiment: Anticonvulsant activity in albino Carworth Farms No.1 mouse assessed as protection against maximal electroshock-induced seizure at 100 mg/kg, ip after 0.5 hrs; assay type: functional, organism-based; parameters: dose 100 mg/kg; summary of the method: as §4
Mus musculus [22] = experiment: Anticonvulsant activity in albino Carworth Farms No.1 mouse assessed as protection against maximal electroshock-induced seizure at 30 mg/kg, ip after 4 hrs; assay type: functional, organism-based; parameters: dose 30 mg/kg; summary of the method: as §4
Mus musculus [23] = experiment: Neurotoxicity in albino Carworth Farms No.1 mouse assessed as motor impairment at 300 mg/kg, ip after 4 hrs by rotarod test; assay type: toxicity, organism-based; parameters: dose 300 mg/kg, route intraperitoneal; conditions: in vivo; summary of the method: as §2
Mus musculus [24] = experiment: Anticonvulsant activity in albino Carworth Farms No.1 mouse assessed as protection against subcutaneous metrazol-induced seizure at 300 mg/kg, ip after 4 hrs; assay type: functional, organism-based; parameters: dose 300 mg/kg; summary of the method: as §1
Mus musculus [25] = experiment: Neurotoxicity in albino Carworth Farms No.1 mouse assessed as motor impairment at 30 mg/kg, ip after 4 hrs by rotarod test; assay type: toxicity, organism-based; parameters: dose 30 mg/kg, route intraperitoneal; conditions: in vivo; summary of the method: as §2

Cl.O=C1[C@H](c2ccccc2)N2CCC[C@H]2C(=O)N1CCc1ccccc1
Activity (Rattus norvegicus [1]): inactive
Activity (Mus musculus [2]): inactive
Activity (Mus musculus [3]): inactive
Activity (Mus musculus [4]): Non-toxic
Activity (Rattus norvegicus [5]): -10 g
Activity (Mus musculus [6]): inactive
Activity (Rattus norvegicus [7]): -18.8 g
Activity (Mus musculus [8]): Active
ED50 (Mus musculus [9]): 80.6 mg/kg
Activity (Mus musculus [10]): inactive
Time (Mus musculus [11]): 0.25 h
Ratio TD50/ED50 (Mus musculus [12]): 2.2
ED50 (Mus musculus [13]): > 200 mg/kg
Activity (Mus musculus [14]): inactive
Activity (Mus musculus [15]): Active
Activity (Mus musculus [16]): inactive
TD50 at 0.25 h [17]: 178 mg/kg
Activity (Mus musculus [18]): Non-toxic
Activity (Mus musculus [19]): Non-toxic
Activity (Mus musculus [20]): inactive
Activity (Mus musculus [21]): Active
Activity (Mus musculus [22]): inactive
Activity (Mus musculus [23]): Non-toxic
Activity (Mus musculus [24]): inactive
Activity (Mus musculus [25]): Non-toxic
